Screening data deposited in PubChem by Johns Hopkins Ion Channel Center.
TRPC6 inhibitor: blocks the mouse TRPC6 cation channel. Q61143. HEK293-TRPC6, membrane potential dye, ACh-evoked depolarization; hits give low values. B-score at 10 µM. 310,000 compounds, 1.1% hits. AID 2553;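 active = B-score under library mean minus 3 SD, initial fluorescence not abnormally high, positive integrated signal ratio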;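 also: B-score derived from integrated fluorescence ratio over the kinetic read; more negative B-score means stronger inhibition of depolarization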
TRPC6 act: mouse TRPC6 channel activation | Q61143 | HEK293-TRPC6 membrane potential dye fluorescence; hits give high values | B-score at 10 µM | 310,000 compounds, 0.13% hits;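 active = B-score of the integrated fluorescence ratio above library mean plus 3 SD, and starting fluorescence ratio within library mean plus 5 SD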;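 also: higher score means more depolarization so channel activation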
TRPC4 inh: TRPC4 (mouse) channel inhibition. HEK293 TRPC4beta/mu-opioid, DAMGO-evoked Fluo4 calcium flux; hits give low values. Q9QUQ5. B-score at 10 µM. 300,000 compounds, 0.39% hits;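 active = B-score over 3 SD under the library average, no early fluorescence shift, positive overall ratio signal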
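Material: HEK293 cells with stable TRPC4beta plus mu-opioid receptor expression / Probe or stimulus: DAMGO in two steps, submaximal then maximal / Compound: single concentration per test compound / Technique: kinetic Fluo4 fluorescence imaging of calcium influx / Read-out: per-well B score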
TRPC4 potent: TRPC4 (mouse) allosteric potentiation | AID 2227 | HEK293 TRPC4beta/mu-opioid, DAMGO EC20, Fluo-4 Ca2+ flux; hits give high values | B-score at 10 µM | 310,000 compounds, 0.42% hits;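 active = B-score of calcium response area above 5 SD of library B-scores, with initial fluorescence ratio within 5 SD of library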
TRPC4 act: TRPC4 (mouse) channel activation | Q9QUQ5 | HEK293 TRPC4beta/mu-opioid, Fluo4 calcium fluorescence; hits give high values | B-score at 10 µM | 310,000 compounds, 0.49% hits;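 active = B-score above 5 SD of library B-scores, and initial fluorescence ratio not above library mean plus 5 SD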;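 also: positive B-score marks a calcium rise read as TRPC4 activation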
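Technique: kinetic Fluo4 calcium fluorescence; Test system: TRPC4beta and mu-opioid receptor HEK293 stable cells; Measure: B-scored integrated calcium fluorescence ratio; Benchmarks: low control buffer alone, high control maximal DAMGO; Schedule: 45 min room-temperature Fluo4 loading, 110 s read.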
TRPC4 spec 2: second selectivity test of TRPC6 inhibitors: effect on mouse TRPC4; shares compounds with TRPC6 inhibitor; HEK293 TRPC4/MOR, membrane potential dye fluorescence; channel activated by saturating DAMGO dose; inhibition, % at 10 µM; 920 compounds, 42% hits;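 active = compounds whose fluorescence signal differed from control wells by over 3 SD, either direction, in both duplicate plates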
TRPC4 spec: tests whether TRPC6 inhibitors also affect mouse TRPC4. shares compounds with TRPC6 inhibitor. HEK293 TRPC4/mu-opioid, membrane potential fluorescence. activity change, negative = inhibition, % at 10 µM. 920 compounds, 61% hits. AID 2777;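 active = rise or fall in signal beyond 3 SD of buffer-only wells in both replicate plates, either sign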;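 also: integrated kinetic ratio of fluorescence range over baseline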
HEK293 MPD ctr 2-1: second counter-screen for TRPC6 inhibitors: parental HEK293 cells | shares compounds with TRPC6 inhibitor | parental HEK293 membrane potential dye fluorescence; maximal acetylcholine challenge after compound addition | signal change vs control, % at 10 µM | 920 compounds, 31% hits | AID 2779;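 active = membrane potential signal moving either way by over 3 SD of the maximum-effect control, in both duplicate plates, meaning non-specific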
HEK293 MPD ctr-1: counter-screen for TRPC6 inhibitors: effect in parental HEK293 cells | shares compounds with TRPC6 inhibitor | parental HEK293 membrane potential dye fluorescence | membrane potential signal change, % at 10 µM | 920 compounds, 60% hits | AID 2780;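 active = membrane potential signal shifting up or down by more than 3 SD of buffer-only wells, on both duplicate plates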
HEK293 MPD ctr-2: counter-screen for TRPC6 modulators: effect in parental HEK293 cells; shares compounds with TRPC6 inhibitor; membrane potential dye fluorescence; membrane potential signal change, % at 10 µM; 2,400 compounds, 51% hits;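 active = membrane potential signal moves up or down beyond 5 SD from buffer-only wells, on both duplicate plates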
HEK293 MPD ctr 2-2: parental HEK293 nonspecific activity of TRPC6 modulators, second screen; shares compounds with TRPC6 inhibitor; membrane potential dye fluorescence; after compound, maximal acetylcholine stimulation; inhibition, % at 10 µM; 2,400 compounds, 14% hits;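 active = membrane potential signal drops by more than 5 SD from the mean control signal, in both duplicate plates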
TRPC4/MOR mod: tests whether TRPC6 modulators also affect mouse TRPC4 | shares compounds with TRPC6 inhibitor | 2,400 compounds, 69% hits | percent change from control (negative = decrease, positive = increase), % at 10 µM | HEK293 TRPC4/mu-opioid, membrane potential fluorescence;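 active = membrane potential signal moved up or down beyond 5 SD of buffer control wells, in both duplicate plates, actives on both sides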
TRPC4 ctr inh 2: second selectivity test of TRPC6 modulators against mouse TRPC4; shares compounds with TRPC6 inhibitor; HEK293 TRPC4/mu-opioid, membrane potential dye fluorescence; stimulated with maximal-effect DAMGO; inhibition, % at 10 µM; 2,400 compounds, 55% hits;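 active = drop in membrane potential signal beyond 5 SD of the control wells in both duplicate plates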;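 also: TRPC4 counter screen for TRPC6 hits run under conditions tuned for TRPC6 not TRPC4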
TRPC6 block conf: mouse TRPC6 inhibitor confirmation | shares compounds with TRPC6 inhibitor | inhibition, % at 10 µM | 3,300 compounds, 43% hits | HEK293-TRPC6, membrane potential dye, ACh-evoked depolarization | AID 488960;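 active = fluorescence ratio falls more than 5 SD below the full-stimulation control mean, in both duplicate runs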;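 also: integrated fluorescence ratio of peak minus minimum over baseline after agonist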
TRPC6 act conf: mouse TRPC6 activator confirmation; shares compounds with TRPC6 inhibitor; HEK293-TRPC6 membrane potential dye fluorescence, FDSS; activation, % at 10 µM; 2,800 compounds, 11% hits;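 active = ratio signal rise beyond 5 SD above unstimulated control wells' mean, seen in both duplicate runs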
Large screens that a line does not name were inactive (follow-up assays come after a bar, where shown). Compounds with a hit are over-represented: about 2.3% of the library has one in this group of screens.

CN(C)CCCN(C(=O)c1ccc(C(=O)c2ccccc2)cc1)c1nc2cc3c(cc2s1)OCO3	none
O=C1CC(NS(=O)(=O)c2cccs2)CN1c1ccc(Cl)cc1 (stereo not drawn)	none
Cn1c(NCc2ccccc2Cl)nc2ccccc21	none
Cc1ccc(S(=O)(=O)NCCC(=O)OCC(=O)N2CCCC2=O)cc1C	none
CCOc1cc2nc(-c3ccc(OC)c(OC)c3)nc(N3CC(C)OC(C)C3)c2cc1OC (stereo not drawn)	TRPC6 inhibitor -8.3 | TRPC4 spec 2 inactive | TRPC4 spec -20% | HEK293 MPD ctr 2-1 inactive | HEK293 MPD ctr-1 inactive | TRPC6 block conf inactive | TRPC6 act conf inactive
COC(=O)c1c(N2C(=O)Nc3ccccc3N2O)sc2c1CCCC2	TRPC6 act 12 | HEK293 MPD ctr-2 155% | HEK293 MPD ctr 2-2 inactive | TRPC4/MOR mod 18% | TRPC4 ctr inh 2 inactive | TRPC6 block conf inactive | TRPC6 act conf 76%
CCN(CC)CCNc1nc(-n2nc(C)cc2C)nc2sc3c(c12)CC(C)(C)OC3	TRPC6 inhibitor -6.3 | HEK293 MPD ctr-2 inactive | HEK293 MPD ctr 2-2 inactive | TRPC4/MOR mod inactive | TRPC4 ctr inh 2 40% | TRPC6 block conf inactive | TRPC6 act conf inactive
CN1CCN(c2ccc(CNC(=O)c3cc4ccccc4o3)cc2)CC1	TRPC6 inhibitor -5.3 | HEK293 MPD ctr-2 inactive | HEK293 MPD ctr 2-2 inactive | TRPC4/MOR mod inactive | TRPC4 ctr inh 2 32% | TRPC6 block conf inactive | TRPC6 act conf inactive
C[N+](C)(C)CC/C=C1/c2ccccc2CSc2ccccc21	TRPC6 inhibitor -5.5 | HEK293 MPD ctr-2 inactive | HEK293 MPD ctr 2-2 72% | TRPC4/MOR mod inactive | TRPC4 ctr inh 2 inactive | TRPC6 block conf 82% | TRPC6 act conf inactive
COc1ccc(/C=N/NC(=O)c2ccc(C)cc2)cc1CN1CCN(c2ccc(F)cc2)CC1	none
O=C(Nc1ccccc1Cl)Nc1ccnn1C1CCN(C(=O)CCN2CCCO2)CC1	none
O=C(CCC(=O)c1ccccc1)NCc1ccccc1	none
Cc1ccc(-n2ncc(C(=O)N3CCN(C(=O)c4ccco4)CC3)c2-n2cccc2)cc1	TRPC6 inhibitor -5.26 | HEK293 MPD ctr-2 inactive | HEK293 MPD ctr 2-2 inactive | TRPC4/MOR mod 9.0% | TRPC4 ctr inh 2 inactive | TRPC6 block conf 59.0%
Cc1ccc2nc(-c3cccc(N)c3)oc2c1	TRPC6 inhibitor -5.5 | HEK293 MPD ctr-2 inactive | HEK293 MPD ctr 2-2 inactive | TRPC4/MOR mod inactive | TRPC4 ctr inh 2 inactive | TRPC6 block conf inactive | TRPC6 act conf inactive
Cc1ccc2nc3c(cc(C(=O)NC4CCCC4)c(=N)n3C3CCCCC3)c(=O)n2c1	TRPC6 inhibitor -6.4 | HEK293 MPD ctr-2 -186% | HEK293 MPD ctr 2-2 inactive | TRPC4/MOR mod -32% | TRPC4 ctr inh 2 43% | TRPC6 block conf 58% | TRPC6 act conf inactive
O=Cc1cc(-c2ccccc2)[nH]c1-c1ccccc1	none
Cc1ccc(C)c(Cn2ncc3ccccc32)c1	none
Cc1cc(C)c(OCCCNCc2ccccc2)c(Br)c1	none
COc1cccc2oc3ccc(C#CC4(N)CCCCC4)cc3c(=O)c12	TRPC6 inhibitor -10.8 | TRPC4 spec 2 68.5% | TRPC4 spec inactive | HEK293 MPD ctr 2-1 237.0% | HEK293 MPD ctr-1 inactive | TRPC6 block conf inactive | TRPC6 act conf inactive
Cc1cc(C)c2cc3c(N)c(C(=O)N4CCOCC4)sc3nc2c1	none
OC(c1cccs1)(c1cccs1)C1C[N+]2(CF)CCC1CC2 (stereo not drawn)	TRPC6 inhibitor -6.4 | HEK293 MPD ctr-2 inactive | HEK293 MPD ctr 2-2 inactive | TRPC4/MOR mod inactive | TRPC4 ctr inh 2 inactive | TRPC6 block conf 40% | TRPC6 act conf inactive
CCOC(=O)c1sc(=S)n(-c2ccccc2Cl)c1SC	TRPC6 inhibitor -7.7 | TRPC4 spec 2 inactive | TRPC4 spec inactive | HEK293 MPD ctr 2-1 inactive | HEK293 MPD ctr-1 inactive | TRPC6 block conf inactive | TRPC6 act conf inactive
O=C(CN1CCC(n2nnc3cc(F)ccc32)CC1)NNC(=O)c1ccccc1	none
CCN(CC)CC#CCOC(=O)C(O)(c1ccccc1)C1CCCCC1 (stereo not drawn)	TRPC6 inhibitor -6.43 | HEK293 MPD ctr-2 121.0% | HEK293 MPD ctr 2-2 97.0% | TRPC4/MOR mod 26.0% | TRPC4 ctr inh 2 inactive | TRPC6 block conf 81.0%
COCCCn1c(=N)c(C(N)=S)cc2c(=O)n3cccc(C)c3nc21	TRPC6 inhibitor -6.3 | HEK293 MPD ctr-2 inactive | HEK293 MPD ctr 2-2 inactive | TRPC4/MOR mod inactive | TRPC4 ctr inh 2 inactive | TRPC6 block conf inactive | TRPC6 act conf inactive
CCN(CC)CCC(=O)Nc1cccc2c1C(=O)c1ccccc1C2=O	TRPC6 inhibitor -6.4 | HEK293 MPD ctr-2 inactive | HEK293 MPD ctr 2-2 inactive | TRPC4/MOR mod -30% | TRPC4 ctr inh 2 46% | TRPC6 block conf 52% | TRPC6 act conf inactive
CCc1ccc2oc(-c3ccc(OC)cc3)cc(=Nc3c(C)n(C)n(-c4ccccc4)c3=O)c2c1	TRPC6 inhibitor -7.84 | TRPC4 spec 2 inactive | TRPC4 spec -13.0% | HEK293 MPD ctr 2-1 inactive | HEK293 MPD ctr-1 -245.5% | TRPC6 block conf inactive | TRPC6 act conf inactive
COC(=O)c1ccc(CN2CCC(n3nccc3NC(=O)C3CC3)CC2)cc1	none
